TRPC6 act: activates the mouse TRPC6 cation channel; Q61143; HEK293-TRPC6 membrane potential dye fluorescence; hits give high values; B-score at 10 µM; hit rate 0.13% among 310,000;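 active means B-score of the integrated fluorescence ratio above library mean plus 3 SD, and starting fluorescence ratio within library mean plus 5 SD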;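 further: higher score means more depolarization so channel activation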
Target sequence (Q61143 whole entry, looked up): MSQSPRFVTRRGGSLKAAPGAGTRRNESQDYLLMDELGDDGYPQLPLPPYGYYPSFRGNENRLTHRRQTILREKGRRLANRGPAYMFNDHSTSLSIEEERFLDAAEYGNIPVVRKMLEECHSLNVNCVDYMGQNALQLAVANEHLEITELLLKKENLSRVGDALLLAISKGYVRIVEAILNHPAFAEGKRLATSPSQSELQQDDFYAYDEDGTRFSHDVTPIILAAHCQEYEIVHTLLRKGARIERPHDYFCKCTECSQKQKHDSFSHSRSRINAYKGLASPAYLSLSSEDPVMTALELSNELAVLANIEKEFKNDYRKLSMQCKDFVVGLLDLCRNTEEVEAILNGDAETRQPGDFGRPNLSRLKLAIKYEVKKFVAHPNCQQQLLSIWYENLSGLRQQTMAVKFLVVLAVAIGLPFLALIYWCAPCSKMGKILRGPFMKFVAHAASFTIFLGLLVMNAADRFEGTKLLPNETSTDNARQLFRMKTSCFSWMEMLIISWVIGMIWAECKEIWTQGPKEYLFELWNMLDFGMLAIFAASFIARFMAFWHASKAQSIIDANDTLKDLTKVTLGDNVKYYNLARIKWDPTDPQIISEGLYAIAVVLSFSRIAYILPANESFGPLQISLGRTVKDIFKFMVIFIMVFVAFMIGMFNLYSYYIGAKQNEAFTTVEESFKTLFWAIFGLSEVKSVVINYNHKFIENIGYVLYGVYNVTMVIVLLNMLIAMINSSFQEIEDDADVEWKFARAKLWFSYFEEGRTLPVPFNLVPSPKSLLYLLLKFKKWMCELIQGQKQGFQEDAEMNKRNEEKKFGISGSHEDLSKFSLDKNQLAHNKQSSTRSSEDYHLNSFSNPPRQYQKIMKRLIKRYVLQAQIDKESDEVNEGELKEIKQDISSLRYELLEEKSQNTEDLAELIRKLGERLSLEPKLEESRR
TRPC4 act: TRPC4 (mouse) channel activation | Q9QUQ5 | B-score at 10 µM | AID 2237 | hit rate 0.49% among 310,000 | HEK293 TRPC4beta/mu-opioid, Fluo4 calcium fluorescence; hits give high values;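 active means B-score above 5 SD of library B-scores, and initial fluorescence ratio not above library mean plus 5 SD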;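 further: positive B-score marks a calcium rise read as TRPC4 activation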
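system = HEK293 cells stably co-expressing mouse TRPC4beta and mu-opioid receptor | schedule = Fluo4 dye loading 45 min at room temperature, 110 s recording | measure = B-scored integrated calcium fluorescence ratio | signal = Fluo4 calcium-sensitive dye fluorescence, kinetic, 1 Hz baseline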
TRPC4 block: TRPC4 (mouse) channel inhibition. HEK293 TRPC4beta/mu-opioid, DAMGO-evoked Fluo4 calcium flux; hits give low values. hit rate 0.39% among 300,000. B-score at 10 µM. AID 2247. Q9QUQ5;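 active means B-score over 3 SD under the library average, no early fluorescence shift, positive overall ratio signal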
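Signal: kinetic Fluo4 fluorescence imaging of calcium influx. Material: stable TRPC4beta/mu-opioid receptor HEK293 cells. Probe or stimulus: DAMGO in two steps, submaximal then maximal.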
TRPC6 inhibitor: mouse TRPC6 channel inhibition; Q61143; HEK293-TRPC6, membrane potential dye, ACh-evoked depolarization; hits give low values; B-score at 10 µM; hit rate 1.1% among 310,000;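 active means B-score under library mean minus 3 SD, initial fluorescence not abnormally high, positive integrated signal ratio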;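 further: B-score derived from integrated fluorescence ratio over the kinetic read; more negative B-score means stronger inhibition of depolarization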
TRPC4 potent: allosteric potentiators of mouse TRPC4 channel; Q9QUQ5; HEK293 TRPC4beta/mu-opioid, DAMGO EC20, Fluo-4 Ca2+ flux; hits give high values; B-score at 10 µM; hit rate 0.42% among 310,000;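 active means B-score of calcium response area above 5 SD of library B-scores, with initial fluorescence ratio within 5 SD of library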
TRPC4 sel inh 2: mouse TRPC4 off-target activity of TRPC6 inhibitors, second screen. shares compounds with TRPC6 inhibitor. HEK293 TRPC4/MOR, membrane potential dye fluorescence; channel activated by saturating DAMGO dose. inhibition, % at 10 µM. hit rate 42% among 920. AID 2776;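 active means compounds whose fluorescence signal differed from control wells by over 3 SD, either direction, in both duplicate plates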
TRPC4 spec: tests whether TRPC6 inhibitors also affect mouse TRPC4 | hit rate 61% among 920 | shares compounds with TRPC6 inhibitor | HEK293 TRPC4/mu-opioid, membrane potential fluorescence | activity change, negative = inhibition, % at 10 µM;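 active means rise or fall in signal beyond 3 SD of buffer-only wells in both replicate plates, either sign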;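 further: integrated kinetic ratio of fluorescence range over baseline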
HEK293 MPD ctr 2-1: parental HEK293 nonspecific activity of TRPC6 inhibitors, second screen; signal change vs control, % at 10 µM; shares compounds with TRPC6 inhibitor; AID 2779; hit rate 31% among 920; parental HEK293 membrane potential dye fluorescence; maximal acetylcholine challenge after compound addition;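 active means membrane potential signal moving either way by over 3 SD of the maximum-effect control, in both duplicate plates, meaning non-specific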
HEK293 MPD ctr-1: parental HEK293 nonspecific activity of TRPC6 inhibitors; shares compounds with TRPC6 inhibitor; parental HEK293 membrane potential dye fluorescence; membrane potential signal change, % at 10 µM; hit rate 60% among 920; AID 2780;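 active means membrane potential signal shifting up or down by more than 3 SD of buffer-only wells, on both duplicate plates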
HEK293 MPD ctr-2: checks TRPC6 modulator effects in parental HEK293 cells; shares compounds with TRPC6 inhibitor; membrane potential dye fluorescence; membrane potential signal change, % at 10 µM; hit rate 51% among 2,400; AID 488924;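 active means membrane potential signal moves up or down beyond 5 SD from buffer-only wells, on both duplicate plates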
HEK293 MPD ctr 2-2: parental HEK293 nonspecific activity of TRPC6 modulators, second screen; shares compounds with TRPC6 inhibitor; membrane potential dye fluorescence; after compound, maximal acetylcholine stimulation; inhibition, % at 10 µM; hit rate 14% among 2,400;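 active means membrane potential signal drops by more than 5 SD from the mean control signal, in both duplicate plates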
TRPC4/MOR mod: selectivity of TRPC6 modulators against mouse TRPC4; AID 488927; percent change from control (negative = decrease, positive = increase), % at 10 µM; hit rate 69% among 2,400; shares compounds with TRPC6 inhibitor; HEK293 TRPC4/mu-opioid, membrane potential fluorescence;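 active means membrane potential signal moved up or down beyond 5 SD of buffer control wells, in both duplicate plates, actives on both sides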
TRPC4 ctr inh 2: second check of whether TRPC6 modulators also affect mouse TRPC4 | shares compounds with TRPC6 inhibitor | HEK293 TRPC4/mu-opioid, membrane potential dye fluorescence; stimulated with maximal-effect DAMGO | inhibition, % at 10 µM | hit rate 55% among 2,400 | AID 488928;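 active means drop in membrane potential signal beyond 5 SD of the control wells in both duplicate plates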;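 further: TRPC4 counter screen for TRPC6 hits run under conditions tuned for TRPC6 not TRPC4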
TRPC6 inh conf: mouse TRPC6 inhibitor confirmation; shares compounds with TRPC6 inhibitor; HEK293-TRPC6, membrane potential dye, ACh-evoked depolarization; inhibition, % at 10 µM; hit rate 43% among 3,300; AID 488960;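 active means fluorescence ratio falls more than 5 SD below the full-stimulation control mean, in both duplicate runs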;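 further: integrated fluorescence ratio of peak minus minimum over baseline after agonist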
TRPC6 act confirm: mouse TRPC6 activator confirmation. shares compounds with TRPC6 inhibitor. HEK293-TRPC6 membrane potential dye fluorescence, FDSS. activation, % at 10 µM. hit rate 11% among 2,800. AID 488961;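 active means ratio signal rise beyond 5 SD above unstimulated control wells' mean, seen in both duplicate runs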
A number is an active result; i = inactive; nt = not tested or not shown; + = active, no number. Most compounds without a hit are left out; they make up all but 2.3% or so of the library.

SMILES	TRPC6 act	TRPC4 act	TRPC4 block	TRPC6 inhibitor	TRPC4 potent	HEK293 MPD ctr-2	HEK293 MPD ctr 2-2	TRPC4/MOR mod	TRPC4 ctr inh 2	TRPC6 inh conf	TRPC6 act confirm	others
O=C(c1ccccc1)c1ccc(C(=O)N2CCCC(C(F)(F)F)C2)cc1 (stereo unspecified)	i	i	i	i	i	nt	nt	nt	nt	nt	nt
O=C(c1ccncc1)N1N=C(C2CCCCC2)CC1(O)C(F)(F)F (stereo unspecified)	i	i	i	-5.76	i	i	i	i	i	i	i
CCCCN(CCCC)CCNC(=O)c1cn(CC)c2ccc(S(=O)(=O)N3CCCC3)cc2c1=O	i	i	i	-5	i	i	i	i	50%	i	i
CCn1cc(CN2CCC(n3nccc3NC(=O)CCOc3ccccc3)CC2)c(C)n1	i	i	i	i	i	nt	nt	nt	nt	nt	nt
C[N+]1(CCOC(=O)C2(c3ccccc3)CCCC2)CCCCC1	i	i	i	-11.2	i	nt	nt	nt	nt	77.5%	i	TRPC4 sel inh 2=i;TRPC4 spec=i;HEK293 MPD ctr 2-1=-15.5%;HEK293 MPD ctr-1=i
CCOCC(=O)Nc1cc(C)on1	i	i	i	i	i	nt	nt	nt	nt	nt	nt
Cc1c(C)n(Cc2ccccc2)c2ncnc(NCCCN(C)C)c12	i	i	i	-6	i	-102%	i	-20%	54%	42%	i
Cc1ccc(COC(=O)c2ccc3ccccc3n2)cc1	i	i	i	i	i	nt	nt	nt	nt	nt	nt
Cc1ccc(C(=O)OCC(=O)NC2CCCC2)cc1	i	i	i	i	i	nt	nt	nt	nt	nt	nt
Cc1nc(N2CCN(C)CC2)c2sc(=S)n(C)c2n1	i	i	i	-5.2	i	-158%	i	-25%	i	i	i
CN1C(=O)C(N=Nc2ccccc2C(=O)O)N(C)C1=S (stereo unspecified)	20.1	i	i	i	i	438.0%	i	80.5%	i	i	198.5%
Cc1c(C(O)CN2CCN(Cc3ccc4c(c3)OCO4)CC2)c2ccccc2n1C (stereo unspecified)	i	i	i	-5.12	i	i	i	11.0%	88.5%	55.0%	i
COc1cc2cccc(OC)c(=O)c2c(O)c1OC	i	i	i	i	i	nt	nt	nt	nt	nt	nt
C(=N\Nc1nc2ccccc2[nH]1)/c1cccc2nccnc12	i	i	i	i	i	nt	nt	nt	nt	nt	nt
S=c1[nH]nc(C2CCCCC2)n1/N=C/c1cccc(Cl)c1Cl	i	i	i	i	i	nt	nt	nt	nt	nt	nt
Cc1ccc(C)c(N(CC(=O)N/N=C/c2ccc(-c3ccc([N+](=O)[O-])cc3)o2)S(=O)(=O)c2ccccc2)c1	i	i	i	i	i	nt	nt	nt	nt	nt	nt
O=C1CCCC/C1=C/NCc1ccc(F)cc1	i	i	i	i	i	nt	nt	nt	nt	nt	nt
CC(=O)N1c2ccc(S(=O)(=O)N3CCC(C(=O)Nc4cccc(C(F)(F)F)c4)CC3)cc2CC1C (stereo unspecified)	i	i	i	i	i	nt	nt	nt	nt	nt	nt
CC(C)=CCCC(C)CN1CCC(n2nccc2NC(=O)c2ccc3c(c2)OCO3)CC1 (stereo unspecified)	i	i	i	-7.3	i	nt	nt	nt	nt	56%	i	TRPC4 sel inh 2=36%;TRPC4 spec=6.8%;HEK293 MPD ctr 2-1=268%;HEK293 MPD ctr-1=10%
CCN(CC)CCCC(C)NC(=O)c1c(NC(=O)c2ccccc2)sc2c1CCCC2 (stereo unspecified)	i	i	i	-6.12	i	i	i	-19.5%	81.0%	60.0%	i
CCC[N+](CC#Cc1ccccc1)(CCC)CC(=O)c1ccc(Cl)cc1	i	i	i	-5.74	i	332.0%	i	77.0%	52.5%	67.5%	nt
COc1ccc(OC)c(NC(=O)CSc2nnc(C3CCCCC3)n2N)c1	i	i	i	i	i	nt	nt	nt	nt	nt	nt
CCN(CC)C(=O)c1csc(Nc2ccc(C)cc2)n1	i	i	i	-5.8	i	i	i	i	i	i	i
CCOC(=O)c1cnc2c(Cl)cccc2c1NCCN(C)C	i	i	i	-9.2	i	nt	nt	nt	nt	73%	i	TRPC4 sel inh 2=68%;TRPC4 spec=-26%;HEK293 MPD ctr 2-1=18%;HEK293 MPD ctr-1=-448%
CC[N+](C)(CC)CCOC(=O)C(O)(c1ccccc1)C1CCCCC1 (stereo unspecified)	i	i	i	-8.9	i	nt	nt	nt	nt	83%	i	TRPC4 sel inh 2=i;TRPC4 spec=i;HEK293 MPD ctr 2-1=-33%;HEK293 MPD ctr-1=i
SMILES	TRPC6 act	TRPC4 act	TRPC4 block	TRPC6 inhibitor	TRPC4 potent	HEK293 MPD ctr-2	HEK293 MPD ctr 2-2	TRPC4/MOR mod	TRPC4 ctr inh 2	TRPC6 inh conf	TRPC6 act confirm	others
Cc1ccccc1OCCCCCCN1CCNCC1	i	i	i	-8.22	10	nt	nt	nt	nt	i	i	TRPC4 sel inh 2=53.5%;TRPC4 spec=1.8%;HEK293 MPD ctr 2-1=i;HEK293 MPD ctr-1=4.1%
CCOC(=O)c1nn(-c2ccc(F)cc2)c(=O)c(C#N)c1C	i	i	i	i	i	nt	nt	nt	nt	nt	nt
COc1ccccc1/C=C1\SC(=S)N(CCC(=O)N2CCN(C)CC2)C1=O	i	i	i	-5.27	i	i	i	i	44.0%	i	i
O=C1Nc2ccccc2/C1=N\N=C\C1=C(N2CCOCC2)C(=C\c2ccccc2)/CC1	i	i	i	-9.5	i	nt	nt	nt	nt	90%	i	TRPC4 sel inh 2=33%;TRPC4 spec=-29%;HEK293 MPD ctr 2-1=-22%;HEK293 MPD ctr-1=-326%
Cc1ccc(S(=O)(=O)Nc2ccccc2C(=O)Nc2nc(-c3ccc(F)cc3)cs2)cc1	i	i	i	i	i	nt	nt	nt	nt	nt	nt
O=C(NCCCN1CCCC1)c1cc2c(Cl)nc3ccccc3c2s1	i	i	i	-6.6	i	i	i	i	35.0%	i	i
Cc1ccc(S(=O)(=O)N(C)c2ccc(OC(=O)CN3C(=O)NC4(CCCC4)C3=O)cc2)cc1C	i	i	i	i	i	nt	nt	nt	nt	nt	nt
C=CCN1C=CC=C/C1=C1\SC(=S)N(C)C1=O	i	i	i	-5.1	i	i	i	i	i	i	i
N=c1c2c3c(sc2ncn1N)CCC3	i	i	i	i	i	nt	nt	nt	nt	nt	nt
Cc1c(Nc2ncccc2C(=O)O)cccc1C(F)(F)F	i	i	i	i	i	nt	nt	nt	nt	nt	nt

Screening data as filed in PubChem BioAssay.
